In ChEMBL document CHEMBL1157864, “Synthesis of some novel 2-substituted-5-[isopropylthiazole] clubbed 1,2,4-triazole and 1,3,4-oxadiazoles as potential antimicrobial and antitubercular agents” (Eur J Med Chem, 2010) one finds MIC and Activity data, which are given here for 7 compounds.

For one series, the system named is Staphylococcus aureus. Put plainly: Antimicrobial activity against Staphylococcus aureus ATCC 11632 after 24 hrs by broth microdilution assay. Format: functional. The following applies: ATCC 11632, 24 h. The procedure, abridged: (§1)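 Broth dilution MIC. Stock is 10 mg compound in 1 mL DMSO, serially diluted in Mueller–Hinton broth for bacteria or Sabouraud liquid medium for yeasts and mould. Tubes are inoculated at 10⁵ cfu/mL and incubated at 37 °C for 24 h. Controls are medium alone and medium with DMSO at matching dilutions. MIC is the lowest concentration giving complete growth inhibition.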

Another series has as its system Enterococcus faecalis. Put plainly: Antimicrobial activity against Streptococcus faecalis ATCC 14506 after 24 hrs by broth microdilution assay. Format: functional. The following applies: ATCC 14506, 24 h. The procedure, abridged:
as §1

The next series concerns Bacillus subtilis. Description: Antimicrobial activity against Bacillus subtilis ATCC 60511 after 24 hrs by broth microdilution assay. Format: functional. The following applies: ATCC 60511, 24 h. The procedure, abridged:
as §1

A further series has as its system Klebsiella pneumoniae. Description: Antimicrobial activity against Klebsiella pneumoniae ATCC 10031 after 24 hrs by broth microdilution assay. Format: functional. The following applies: ATCC 10031, 24 h. The procedure, abridged:
as §1

The next series relates to Escherichia coli. Put plainly: Antimicrobial activity against Escherichia coli ATCC 10536 after 24 hrs by broth microdilution assay. The following applies: ATCC 10536, 24 h. It is filed as functional. The procedure, abridged: as §1
The test system of the next series is Pseudomonas aeruginosa. Put plainly: Antimicrobial activity against Pseudomonas aeruginosa ATCC 10145 after 24 hrs by broth microdilution assay. It is filed as functional. The note with it: ATCC 10145, 24 h. The procedure, abridged:
as §1

The test system of the next series is Saccharomyces cerevisiae. Put plainly: Antimicrobial activity against Saccharomyces cerevisiae ATCC 9763 after 24 hrs by broth microdilution assay. It is filed as functional. The following applies: ATCC 9763, 24 h. An outline of the steps: as §1
The next series deals with Candida tropicalis. Description: Antimicrobial activity against Candida tropicalis ATCC 1369 after 24 hrs by broth microdilution assay. It is filed as functional. The note with it: ATCC 1369, 24 h. An outline of the steps: as §1
A further series has as its system Aspergillus niger. Put plainly: Antimicrobial activity against Aspergillus niger ATCC 6275 after 24 hrs by broth microdilution assay. The following applies: ATCC 6275, 24 h. It is filed as functional. The procedure, abridged: as §1
Series [1] relates to Mycobacterium tuberculosis. Description: Antimycobacterial activity against Mycobacterium tuberculosis H37Rv after 21 days by broth dilution assay. It is filed as functional. The following applies: 504 h. The procedure, abridged: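 Middlebrook 7H9 broth with 10% albumin-dextrose-catalase and 0.2% glycerol; frozen culture thawed, diluted to 10⁵ cfu/mL and used as inoculum. Compounds taken up in DMSO and diluted twice in broth, 1.3% DMSO final. Incubated at 37 °C. Growth judged by eye against drug-free and inoculum-free controls and isoniazid. MIC is the lowest concentration inhibiting ≥99% of the starting population.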

The subject of the next series is A549. Description: Cytotoxicity against human A549 cells at 250 uM. It is filed as cell-based. The following applies: a549, 250 µM. The procedure, abridged:
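A549 lung adenocarcinoma cells are grown with fetal bovine serum. Compounds are taken from 10 mM DMSO stocks stored at −20 °C and diluted in culture medium, with treatments at 50–250 µM. Viability is read by MTT assay against untreated cells and a DMSO vehicle control.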

In brackets after ≈: the same amount, converted by molar mass.

Consider `CC(C)c1csc(-c2nnc(-c3ccc([N+](=O)[O-])cc3)o2)n1`, for which the minimum inhibitory concentration (MIC) against Staphylococcus aureus was found to be 16 µg/mL (≈ 50.6 µM); in the series with Enterococcus faecalis, 31.2 µg/mL (≈ 98.8 µM); in the series on Bacillus subtilis it was 31.2 µg/mL (≈ 98.8 µM); with Klebsiella pneumoniae, 62.5 µg/mL (≈ 198 µM); against Escherichia coli, 125 µg/mL (≈ 395 µM); with Pseudomonas aeruginosa, 31.2 µg/mL (≈ 98.8 µM). In addition, the minimum inhibitory concentration (MIC) in the series on Saccharomyces cerevisiae is 16 µg/mL (≈ 50.6 µM); with Candida tropicalis, 16 µg/mL (≈ 50.6 µM); with Aspergillus niger, 31.2 µg/mL (≈ 98.8 µM); in [1], 62.5 µg/mL (≈ 198 µM). In the series with A549, the Activity stood at 50%.

As to `Cc1ccc(-c2nnc(-c3nc(C(C)C)cs3)o2)cc1`, the MIC came to 31.2 µg/mL (≈ 110 µM) with Staphylococcus aureus; 16 µg/mL (≈ 56.1 µM) against Enterococcus faecalis; 31.2 µg/mL (≈ 110 µM) in the series on Bacillus subtilis; 125 µg/mL (≈ 438 µM) in the series on Klebsiella pneumoniae; 62.5 µg/mL (≈ 219 µM) in the series on Escherichia coli; 125 µg/mL (≈ 438 µM) with Pseudomonas aeruginosa. The minimum inhibitory concentration (MIC) in the series on Saccharomyces cerevisiae is 62.5 µg/mL (≈ 219 µM); in the series on Candida tropicalis it was 125 µg/mL (≈ 438 µM); with Aspergillus niger, 31.2 µg/mL (≈ 110 µM); in [1], 16 µg/mL (≈ 56.1 µM).

For the compound `CC(=O)N1N=C(c2nc(C(C)C)cs2)OC1(C)C`, the minimum inhibitory concentration (MIC) against Staphylococcus aureus came out at 62.5 µg/mL (≈ 234 µM); against Enterococcus faecalis it was 125 µg/mL (≈ 468 µM); against Bacillus subtilis, 125 µg/mL (≈ 468 µM); in the series on Klebsiella pneumoniae, 125 µg/mL (≈ 468 µM); against Escherichia coli, 125 µg/mL (≈ 468 µM); against Pseudomonas aeruginosa, 125 µg/mL (≈ 468 µM). In addition, the minimum inhibitory concentration (MIC) was 62.5 µg/mL (≈ 234 µM) against Saccharomyces cerevisiae, 62.5 µg/mL (≈ 234 µM) against Candida tropicalis, 62.5 µg/mL (≈ 234 µM) against Aspergillus niger and 125 µg/mL (≈ 468 µM) in [1].

Turning to `CC(=O)N1N=C(c2nc(C(C)C)cs2)OC1(C)c1ccccc1` (configuration not stated), the MIC against Staphylococcus aureus is 31.2 µg/mL (≈ 94.9 µM); in the series on Enterococcus faecalis it was 31.2 µg/mL (≈ 94.9 µM); in the series on Bacillus subtilis, 62.5 µg/mL (≈ 190 µM); in the series with Klebsiella pneumoniae, 62.5 µg/mL (≈ 190 µM); against Escherichia coli, 62.5 µg/mL (≈ 190 µM); against Pseudomonas aeruginosa, 31.2 µg/mL (≈ 94.9 µM). The MIC in the series with Saccharomyces cerevisiae came to 125 µg/mL (≈ 379 µM); in the series with Candida tropicalis it was 31.2 µg/mL (≈ 94.9 µM); against Aspergillus niger it was 62.5 µg/mL (≈ 190 µM); in [1], 62.5 µg/mL (≈ 190 µM).

Turning to `CC(=O)N1N=C(c2nc(C(C)C)cs2)OC1(C)c1ccc(O)cc1` (configuration not stated), the MIC turned out to be 16 µg/mL (≈ 46.3 µM) in the series on Staphylococcus aureus; 31.2 µg/mL (≈ 90.5 µM) in the series with Enterococcus faecalis; 31.2 µg/mL (≈ 90.5 µM) against Bacillus subtilis; 16 µg/mL (≈ 46.3 µM) against Klebsiella pneumoniae; 16 µg/mL (≈ 46.3 µM) with Escherichia coli; 62.5 µg/mL (≈ 181 µM) in the series on Pseudomonas aeruginosa. The MIC in the series with Saccharomyces cerevisiae is 31.2 µg/mL (≈ 90.5 µM); in the series on Candida tropicalis it was 31.2 µg/mL (≈ 90.5 µM); with Aspergillus niger, 125 µg/mL (≈ 362 µM); in [1], 62.5 µg/mL (≈ 181 µM).

With `COc1ccc(C2(C)OC(c3nc(C(C)C)cs3)=NN2C(C)=O)cc1` (configuration not stated), the MIC in the series with Staphylococcus aureus is 31.2 µg/mL (≈ 86.9 µM); against Enterococcus faecalis, 125 µg/mL (≈ 348 µM); in the series on Bacillus subtilis, 31.2 µg/mL (≈ 86.9 µM); in the series on Klebsiella pneumoniae, 125 µg/mL (≈ 348 µM); in the series with Escherichia coli, 125 µg/mL (≈ 348 µM); against Pseudomonas aeruginosa it was 125 µg/mL (≈ 348 µM). In addition, the MIC against Saccharomyces cerevisiae was found to be 4 µg/mL (≈ 11.1 µM); in the series with Candida tropicalis it was 8 µg/mL (≈ 22.3 µM); with Aspergillus niger it was 8 µg/mL (≈ 22.3 µM); in series [1] it was 62.5 µg/mL (≈ 174 µM).

On to `CC(=O)N1N=C(c2nc(C(C)C)cs2)OC1(C)c1ccc(Cl)cc1` (configuration not stated), for which the MIC is 16 µg/mL (≈ 44 µM) in the series with Staphylococcus aureus; 62.5 µg/mL (≈ 172 µM) with Enterococcus faecalis; 31.2 µg/mL (≈ 85.9 µM) in the series with Bacillus subtilis; 8 µg/mL (≈ 22 µM) in the series with Klebsiella pneumoniae; 8 µg/mL (≈ 22 µM) in the series on Escherichia coli; 8 µg/mL (≈ 22 µM) with Pseudomonas aeruginosa. The MIC is 62.5 µg/mL (≈ 172 µM) against Saccharomyces cerevisiae, 31.2 µg/mL (≈ 85.9 µM) with Candida tropicalis, 62.5 µg/mL (≈ 172 µM) in the series with Aspergillus niger and 16 µg/mL (≈ 44 µM) in [1]. The Activity result in the series with A549 is “Toxic”.
